According to ChEMBL document CHEMBL1143935, “Synthesis and biological evaluation of novel dimiracetam derivatives useful for the treatment of neuropathic pain” (Bioorg Med Chem, 2008):
The source made the active and inactive calls.

Legend:
Rattus norvegicus [1] = organism: Rattus norvegicus; test: Analgesic activity against streptozotocin-induced hyperalgesia in Sprague-Dawley rat assessed as increase in paw mechanical threshold; assay type: functional, organism-based
Outline: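 Male Sprague–Dawley rats, 150–200 g, given streptozotocin 50 mg/kg ip and tested 21 days later; compound given orally at 30–100 mg/kg, with non-diabetic controls. Paw pressure analgesimeter recorded force (g) causing first struggle before and 30, 45, 60 min after dosing; 240 g cutoff. Means of 9–10 rats; ANOVA with Fisher's PLSD.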

Rattus norvegicus [2] = test: Antihyperalgesic activity in Sprague-Dawley rat assessed as lesioned paw pressure threshold at 30 ug/kg, icv after 30 mins; assay type: functional
Outline: (§1)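 Sciatic nerve-ligated (chronic constriction injury, Bennett–Xie) male Sprague–Dawley rats, 150–200 g, dosed i.c.v.; saline served as vehicle. Paw withdrawal threshold (g) of the lesioned paw was read by analgesimeter before dosing and at 30, 45 and 60 min, max force 240 g. Baseline outliers (<40 g, >75 g) were excluded. Mean ± SEM of 8–14 rats; ANOVA with Fisher PLSD.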

Rattus norvegicus [3] = test: Antihyperalgesic activity in Sprague-Dawley rat assessed as lesioned paw pressure threshold at 30 ug/kg, icv after 60 mins; assay type: functional; outline: as §1
Rattus norvegicus [4] = test: Neurotoxicity in Sprague-Dawley rat assessed as behavioural impairment at 100 mg/kg, po by rotarod test; assay type: toxicity, organism-based; set-up: dose 100 mg/kg, route oral; settings: in vivo
Outline: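 Rotarod motor incoordination test in male Sprague–Dawley rats: animals walk against the rotating drum for 30 s, and the readout is the number of falls in 30 s.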

Rattus norvegicus [5] = test: Antihyperalgesic activity in Sprague-Dawley rat assessed as lesioned paw pressure threshold at 30 ug/kg, icv after 45 mins; assay type: functional; outline: as §1
Rattus norvegicus [6] = test: Analgesic activity against nerve injury-induced hyperalgesia in Sprague-Dawley rat assessed as increase in lesional paw pressure threshold at 50 mg/kg, po after 30 to 60 mins; assay type: functional, organism-based; set-up: dose 50 mg/kg
Outline: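 Male Sprague–Dawley rats, 150–200 g, with chronic constriction injury (loose ligatures on right common sciatic nerve, chloral hydrate anaesthesia); oral dosing. Paw pressure analgesimeter measured withdrawal/first-struggle force (g) on lesioned and contralateral paws before and 30, 45, 60 min after dosing. Pre-dose scores below 40 g or above 75 g excluded; 240 g cutoff. Means of 6–11 rats; ANOVA with Fisher's PLSD.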

Rattus norvegicus [7] = test: Antihyperalgesic activity in Sprague-Dawley rat assessed as lesioned paw pressure threshold at 500 ug/kg, icv after 60 mins; assay type: functional
Outline: (§2)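 Male Sprague–Dawley rats, 150–200 g, with right sciatic nerve chronic constriction injury (Bennett–Xie). Compound given i.c.v. and withdrawal threshold (g) on lesioned and contralateral paws measured with an analgesimeter before dosing and at 30, 45, 60 min. Pre-dose scores outside 40–75 g excluded; 240 g maximum force. 8–14 rats per group; ANOVA with Fisher's PLSD.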

Rattus norvegicus [8] = test: Antihyperalgesic activity in Sprague-Dawley rat assessed as lesioned paw pressure threshold at 500 ug/kg, icv after 45 mins; assay type: functional; outline: as §2
Rattus norvegicus [9] = test: Antihyperalgesic activity in Sprague-Dawley rat assessed as lesioned paw pressure threshold at 500 ug/kg, icv after 30 mins; assay type: functional; outline: as §2
Rattus norvegicus [10] = test: Antihyperalgesic activity in Sprague-Dawley rat assessed as lesioned paw pressure threshold at 10 ug/kg, icv after 45 mins; assay type: functional; outline: as §1
Rattus norvegicus [11] = test: Antihyperalgesic activity in Sprague-Dawley rat assessed as lesioned paw pressure threshold at 10 ug/kg, icv after 60 mins; assay type: functional; outline: as §1
Rattus norvegicus [12] = test: Antihyperalgesic activity in Sprague-Dawley rat assessed as lesioned paw pressure threshold at 10 ug/kg, icv after 30 mins; assay type: functional; outline: as §1
Rattus norvegicus [13] = test: Antihyperalgesic activity in Sprague-Dawley rat assessed as lesioned paw pressure threshold at 100 ug/kg, icv after 60 mins; assay type: functional; outline: as §1
Rattus norvegicus [14] = test: Antihyperalgesic activity in Sprague-Dawley rat assessed as lesioned paw pressure threshold at 100 ug/kg, icv after 45 mins; assay type: functional; outline: as §1
Rattus norvegicus [15] = test: Antihyperalgesic activity in Sprague-Dawley rat assessed as lesioned paw pressure threshold at 100 ug/kg, icv after 30 mins; assay type: functional; outline: as §1
Rattus norvegicus [16] = test: Analgesic activity against nerve injury-induced hyperalgesia in Sprague-Dawley rat assessed as increase in lesional paw pressure threshold at 10 mg/kg, po after 30 to 60 mins; assay type: functional, organism-based; set-up: dose 10 mg/kg
Outline: (§3)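 Male Sprague–Dawley rats (150–200 g) given a chronic constriction injury: loose ligatures on the right common sciatic nerve (Bennett–Xie), under chloral hydrate anaesthesia. Oral dosing. Analgesimeter paw pressure; withdrawal force in g recorded before and 30, 45, 60 min after dosing, cut-off 240 g. Rats below 40 g or above 75 g at baseline were excluded. Mean ± SEM, 6–11 rats; ANOVA with Fisher PLSD.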

Rattus norvegicus [17] = test: Analgesic activity against nerve injury-induced hyperalgesia in Sprague-Dawley rat assessed as increase in lesional paw pressure threshold at 30 mg/kg, po after 30 to 60 mins; assay type: functional, organism-based; set-up: dose 30 mg/kg; outline: as §3
Rattus norvegicus [18] = test: Analgesic activity against streptozotocin-induced hyperalgesia in Sprague-Dawley rat assessed as increase in paw mechanical threshold at 100 mg/kg, po; assay type: functional, organism-based; set-up: dose 100 mg/kg
Outline: (§4)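 Male Sprague–Dawley rats (150–200 g) were given streptozotocin 50 mg/kg ip and tested 21 days later. Oral dosing; paw pressure analgesimeter read as the force (g) at first struggling, before and at 30–60 min after dosing, cut-off 240 g. Rats below 40 g or above 75 g at baseline were excluded. Mean ± SEM, 9–10 rats; ANOVA with Fisher PLSD.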

Rattus norvegicus [19] = test: Analgesic activity against streptozotocin-induced hyperalgesia in Sprague-Dawley rat assessed as increase in paw mechanical threshold at 50 mg/kg, po; assay type: functional, organism-based; set-up: dose 50 mg/kg; outline: as §4

Question: What does the source list for `N#Cc1cccc(N2C(=O)CN3C(=O)CCC32)c1` (stereo not drawn)?
Answer: Activity (Rattus norvegicus [1]): Dose-dependent effect; Activity (Rattus norvegicus [2]): 49.7 g; Activity (Rattus norvegicus [3]): 46.8 g; Activity (Rattus norvegicus [4]): Non-toxic; Activity (Rattus norvegicus [5]): 55.4 g; Activity (Rattus norvegicus [6]): Active

Question: For `CC[C@@H](C(N)=O)N1CCCC1=O` [LEVETIRACETAM], which Activity (Rattus norvegicus [7]) is on record?
Answer: 49.3

Question: And the Activity (Rattus norvegicus [8])?
Answer: 52.1

Question: What about the Activity (Rattus norvegicus [9]) of the same compound?
Answer: 51.8

Question: With `NCC1(CC(=O)O)CCCCC1` [GABAPENTIN] as the compound, how does the Activity (Rattus norvegicus [2]) read?
Answer: 46.3 g

Question: What about the Activity (Rattus norvegicus [3]) of the same compound?
Answer: 46.1 g

Question: What about the Activity (Rattus norvegicus [5]) of the same compound?
Answer: 43.5 g

Question: What does the source list for `Cc1cccc(C)c1NC(=O)CN1CCCC1=O` [NEFIRACETAM]?
Answer: Activity (Rattus norvegicus [2]): 46.7 g; Activity (Rattus norvegicus [3]): 47.6 g; Activity (Rattus norvegicus [5]): 49.5 g

Question: For `Cc1cccc(N2C(=O)CN3C(=O)CCC32)c1` (stereo not drawn), which Activity (Rattus norvegicus [10]) is on record?
Answer: 63.4 g

Question: And the Activity (Rattus norvegicus [11])?
Answer: 51.2 g

Question: And the Activity (Rattus norvegicus [12])?
Answer: 59.3 g

Question: With `O=C1CCC2N1CC(=O)N2c1ccccc1` (stereo not drawn) as the compound, how does the Activity (Rattus norvegicus [2]) read?
Answer: 51.7 g

Question: What about the Activity (Rattus norvegicus [3]) of the same compound?
Answer: 53.3 g

Question: And the Activity (Rattus norvegicus [5])?
Answer: 52.7 g

Question: Which results are given for `N#Cc1ccc(N2C(=O)CN3C(=O)CCC32)cc1` (stereo not drawn)?
Answer: Activity (Rattus norvegicus [10]): 55.3 g; Activity (Rattus norvegicus [11]): 58.2 g; Activity (Rattus norvegicus [12]): 59.4 g; Activity (Rattus norvegicus [1]): Dose-dependent effect; Activity (Rattus norvegicus [6]): Active

Question: Which results are given for `Cc1ccccc1N1C(=O)CN2C(=O)CCC21` (stereo not drawn)?
Answer: Activity (Rattus norvegicus [2]): 46.7 g; Activity (Rattus norvegicus [3]): 54.8 g; Activity (Rattus norvegicus [5]): 55.3 g

Question: `O=C1CN2C(=O)CCC2N1` (stereo not drawn) [DIMIRACETAM] was tested. Which Activity (Rattus norvegicus [13]) did it give?
Answer: 39.2 g

Question: What about the Activity (Rattus norvegicus [14]) of the same compound?
Answer: 42.8 g

Question: What about the Activity (Rattus norvegicus [15]) of the same compound?
Answer: 41 g

Question: How did the Activity (Rattus norvegicus [2]) turn out when `CC(C)c1cccc(N2C(=O)CN3C(=O)CCC32)c1` (stereo not drawn) was run?
Answer: 48.5 g

Question: What about the Activity (Rattus norvegicus [3]) of the same compound?
Answer: 42.5 g

Question: And the Activity (Rattus norvegicus [5])?
Answer: 43.7 g

Question: How did the Activity (Rattus norvegicus [10]) turn out when `Cc1ccc(N2C(=O)CN3C(=O)CCC32)cc1` (stereo not drawn) was run?
Answer: 57.4 g

Question: And the Activity (Rattus norvegicus [11])?
Answer: 45.4 g

Question: What about the Activity (Rattus norvegicus [16]) of the same compound?
Answer: inactive

Question: What about the Activity (Rattus norvegicus [17]) of the same compound?
Answer: Active

Question: What about the Activity (Rattus norvegicus [12]) of the same compound?
Answer: 54 g

Question: What about the Activity (Rattus norvegicus [18]) of the same compound?
Answer: Active

Question: What about the Activity (Rattus norvegicus [19]) of the same compound?
Answer: Active

Question: What about the Activity (Rattus norvegicus [4]) of the same compound?
Answer: Non-toxic
